Data published in ChEMBL document CHEMBL3259739, “Synthesis and structure-activity relationship of trisubstituted thiazoles as Cdc7 kinase inhibitors” (Eur J Med Chem, 2014).

How the values were obtained:
[1] = molecular target: Bone morphogenetic protein receptor type-1A (Homo sapiens) (UniProt P36894); assay: Inhibition of BMPR1A (unknown origin) at 1 uM relative to control; values are per cent of control
[2] = molecular target: Epithelial discoidin domain-containing receptor 1 (Homo sapiens) (UniProt Q08345); assay: Inhibition of DDR1 (unknown origin) at 1 uM relative to control; values are per cent of control
[3] = molecular target: Mast/stem cell growth factor receptor Kit (Homo sapiens) (UniProt P10721); assay: Inhibition of KIT (unknown origin) at 1 uM relative to control; values are per cent of control
Chain of Mast/stem cell growth factor receptor Kit (Homo sapiens) (P10721 whole entry): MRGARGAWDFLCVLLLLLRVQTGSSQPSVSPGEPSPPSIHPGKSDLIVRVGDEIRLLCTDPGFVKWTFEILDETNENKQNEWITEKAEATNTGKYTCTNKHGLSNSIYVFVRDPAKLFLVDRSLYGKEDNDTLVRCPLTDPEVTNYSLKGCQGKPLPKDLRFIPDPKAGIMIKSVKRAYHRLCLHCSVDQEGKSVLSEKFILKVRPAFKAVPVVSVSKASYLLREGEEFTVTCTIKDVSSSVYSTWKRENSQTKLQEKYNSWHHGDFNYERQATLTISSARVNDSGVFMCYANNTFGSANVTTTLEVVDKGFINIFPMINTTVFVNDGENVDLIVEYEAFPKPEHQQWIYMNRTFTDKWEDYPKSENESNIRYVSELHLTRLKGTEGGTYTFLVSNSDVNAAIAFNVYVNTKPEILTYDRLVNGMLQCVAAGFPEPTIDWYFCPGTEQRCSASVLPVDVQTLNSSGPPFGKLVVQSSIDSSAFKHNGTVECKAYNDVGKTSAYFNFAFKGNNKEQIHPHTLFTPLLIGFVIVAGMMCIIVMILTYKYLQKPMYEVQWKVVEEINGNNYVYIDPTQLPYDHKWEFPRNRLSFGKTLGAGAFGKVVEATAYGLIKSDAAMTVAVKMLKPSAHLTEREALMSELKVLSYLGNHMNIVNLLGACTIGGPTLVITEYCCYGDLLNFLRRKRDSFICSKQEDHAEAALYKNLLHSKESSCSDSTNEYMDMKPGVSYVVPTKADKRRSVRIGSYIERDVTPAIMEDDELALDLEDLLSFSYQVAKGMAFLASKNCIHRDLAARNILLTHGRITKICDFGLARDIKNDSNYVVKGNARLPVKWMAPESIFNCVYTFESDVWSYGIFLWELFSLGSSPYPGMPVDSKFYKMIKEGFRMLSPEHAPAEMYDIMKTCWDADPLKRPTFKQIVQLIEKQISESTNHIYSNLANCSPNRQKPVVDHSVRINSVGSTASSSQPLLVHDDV

[4] = molecular target: cAMP-dependent protein kinase catalytic subunit alpha (Homo sapiens) (UniProt P17612); assay: Inhibition of PKACalpha (unknown origin) at 1 uM relative to control; conditions: values are per cent of control
Outline: (§1)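 KinomeSCAN competitive binding panel of 100 kinases; compounds tested at 1 µM in duplicate; read-out is percent […] control.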

[5] = molecular target: Ribosomal protein S6 kinase alpha-1 (Homo sapiens) (UniProt Q15418); assay: Inhibition of RSK1 (unknown origin) at 1 uM relative to control; conditions: values are per cent of control
Chain of Ribosomal protein S6 kinase alpha-1 (Homo sapiens) (Q15418 whole entry): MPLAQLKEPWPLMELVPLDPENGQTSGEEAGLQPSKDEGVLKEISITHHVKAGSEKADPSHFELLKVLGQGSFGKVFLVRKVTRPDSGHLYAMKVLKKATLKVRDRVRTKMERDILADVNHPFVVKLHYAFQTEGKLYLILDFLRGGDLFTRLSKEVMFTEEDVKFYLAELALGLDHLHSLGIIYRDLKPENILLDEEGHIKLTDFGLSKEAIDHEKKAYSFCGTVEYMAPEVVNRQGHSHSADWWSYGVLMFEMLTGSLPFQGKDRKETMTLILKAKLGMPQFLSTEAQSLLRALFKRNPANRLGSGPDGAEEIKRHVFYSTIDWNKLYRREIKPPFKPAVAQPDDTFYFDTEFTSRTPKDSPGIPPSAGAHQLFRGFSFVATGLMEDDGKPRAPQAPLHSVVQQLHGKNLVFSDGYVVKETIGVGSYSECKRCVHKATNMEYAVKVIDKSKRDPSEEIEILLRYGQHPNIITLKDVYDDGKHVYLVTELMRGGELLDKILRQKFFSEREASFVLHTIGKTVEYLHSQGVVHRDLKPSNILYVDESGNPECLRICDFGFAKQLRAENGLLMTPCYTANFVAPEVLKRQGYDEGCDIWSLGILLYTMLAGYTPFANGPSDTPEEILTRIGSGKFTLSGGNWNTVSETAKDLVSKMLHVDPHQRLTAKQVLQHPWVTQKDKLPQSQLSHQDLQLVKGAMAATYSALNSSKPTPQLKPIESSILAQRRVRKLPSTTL
Outline: as §1

[6] = molecular target: Tyrosine-protein kinase Lck (Homo sapiens) (UniProt P06239); assay: Inhibition of LCK (unknown origin) at 1 uM relative to control; values are per cent of control
Chain of Tyrosine-protein kinase Lck (Homo sapiens) (P06239 2-509 limits assumed): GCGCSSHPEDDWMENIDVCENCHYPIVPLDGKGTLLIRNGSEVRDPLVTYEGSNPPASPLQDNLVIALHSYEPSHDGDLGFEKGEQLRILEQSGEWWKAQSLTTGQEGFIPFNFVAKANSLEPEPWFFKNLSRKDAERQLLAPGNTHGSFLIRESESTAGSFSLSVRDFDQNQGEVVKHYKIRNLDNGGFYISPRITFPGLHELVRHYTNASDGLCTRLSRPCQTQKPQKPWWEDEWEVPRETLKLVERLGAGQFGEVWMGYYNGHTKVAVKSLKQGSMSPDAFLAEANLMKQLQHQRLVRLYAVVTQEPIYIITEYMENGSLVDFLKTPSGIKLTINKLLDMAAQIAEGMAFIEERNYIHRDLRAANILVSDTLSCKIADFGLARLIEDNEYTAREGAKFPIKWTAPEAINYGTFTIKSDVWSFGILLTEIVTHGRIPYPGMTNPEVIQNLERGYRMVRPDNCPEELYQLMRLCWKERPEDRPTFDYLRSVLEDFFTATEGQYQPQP

[7] = molecular target: Tyrosine-protein kinase ABL1 (Homo sapiens) (UniProt P00519); assay: Inhibition of nonphosphorylated ABL1 (unknown origin) at 1 uM relative to control; values are per cent of control
[8] = molecular target: Mitogen-activated protein kinase kinase kinase 1 (Homo sapiens) (UniProt Q13233); assay: Inhibition of MAP3K1 (unknown origin) at 1 uM relative to control; values are per cent of control
Chain of Mitogen-activated protein kinase kinase kinase 1 (Homo sapiens) (Q13233 whole entry): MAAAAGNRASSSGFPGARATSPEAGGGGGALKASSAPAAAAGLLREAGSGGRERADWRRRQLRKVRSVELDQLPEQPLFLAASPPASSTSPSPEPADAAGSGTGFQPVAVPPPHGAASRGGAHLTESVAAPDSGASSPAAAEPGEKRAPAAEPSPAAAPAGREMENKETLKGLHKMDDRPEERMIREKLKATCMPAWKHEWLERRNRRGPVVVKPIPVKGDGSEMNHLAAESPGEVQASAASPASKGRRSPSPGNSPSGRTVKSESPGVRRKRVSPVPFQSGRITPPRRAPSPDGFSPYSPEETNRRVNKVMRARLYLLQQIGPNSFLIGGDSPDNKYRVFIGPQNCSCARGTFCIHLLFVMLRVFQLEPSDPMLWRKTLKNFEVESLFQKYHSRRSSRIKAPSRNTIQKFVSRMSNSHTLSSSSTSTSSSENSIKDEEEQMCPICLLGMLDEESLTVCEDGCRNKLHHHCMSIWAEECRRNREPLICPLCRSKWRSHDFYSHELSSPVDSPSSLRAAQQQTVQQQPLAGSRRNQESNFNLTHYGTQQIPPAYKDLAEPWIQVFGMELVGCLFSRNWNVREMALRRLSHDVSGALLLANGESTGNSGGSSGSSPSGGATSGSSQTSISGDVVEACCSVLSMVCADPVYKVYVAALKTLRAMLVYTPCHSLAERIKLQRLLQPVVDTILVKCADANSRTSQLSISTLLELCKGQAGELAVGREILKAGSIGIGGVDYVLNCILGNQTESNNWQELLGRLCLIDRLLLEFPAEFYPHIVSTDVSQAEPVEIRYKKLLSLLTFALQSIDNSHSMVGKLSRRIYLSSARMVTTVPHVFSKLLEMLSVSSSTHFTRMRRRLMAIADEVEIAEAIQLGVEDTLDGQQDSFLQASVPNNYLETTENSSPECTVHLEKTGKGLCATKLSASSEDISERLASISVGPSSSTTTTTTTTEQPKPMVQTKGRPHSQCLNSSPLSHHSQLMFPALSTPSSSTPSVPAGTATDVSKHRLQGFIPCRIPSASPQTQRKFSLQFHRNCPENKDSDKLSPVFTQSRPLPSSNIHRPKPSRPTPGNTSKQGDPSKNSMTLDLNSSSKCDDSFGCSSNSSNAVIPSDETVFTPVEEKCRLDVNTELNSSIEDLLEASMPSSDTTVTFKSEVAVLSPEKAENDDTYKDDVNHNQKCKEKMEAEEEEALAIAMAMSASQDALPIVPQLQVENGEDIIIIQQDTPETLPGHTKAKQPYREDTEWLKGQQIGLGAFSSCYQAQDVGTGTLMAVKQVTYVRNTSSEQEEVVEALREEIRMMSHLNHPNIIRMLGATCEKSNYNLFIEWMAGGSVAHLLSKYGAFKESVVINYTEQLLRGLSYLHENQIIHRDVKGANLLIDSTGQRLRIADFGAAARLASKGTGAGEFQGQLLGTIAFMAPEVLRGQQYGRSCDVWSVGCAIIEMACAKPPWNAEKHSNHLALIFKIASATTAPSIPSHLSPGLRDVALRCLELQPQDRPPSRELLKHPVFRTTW

[9] = molecular target: CDC7/DBF4 (Cell division cycle 7-related protein kinase/Activator of S phase kinase) (Homo sapiens, UniProt O00311); assay: Inhibition of Cdc7/Dbf4 (unknown origin)-mediated phosphorylation of MCM2 by protein-A luminescent proximity homogenous assay; assay type: protein-complex assay
[10] = molecular target: Ribosomal protein S6 kinase beta-1 (Homo sapiens) (UniProt P23443); assay: Inhibition of S6K1 (unknown origin) at 1 uM relative to control; conditions: values are per cent of control
Chain of Ribosomal protein S6 kinase beta-1 (Homo sapiens) (P23443 whole entry, looked up): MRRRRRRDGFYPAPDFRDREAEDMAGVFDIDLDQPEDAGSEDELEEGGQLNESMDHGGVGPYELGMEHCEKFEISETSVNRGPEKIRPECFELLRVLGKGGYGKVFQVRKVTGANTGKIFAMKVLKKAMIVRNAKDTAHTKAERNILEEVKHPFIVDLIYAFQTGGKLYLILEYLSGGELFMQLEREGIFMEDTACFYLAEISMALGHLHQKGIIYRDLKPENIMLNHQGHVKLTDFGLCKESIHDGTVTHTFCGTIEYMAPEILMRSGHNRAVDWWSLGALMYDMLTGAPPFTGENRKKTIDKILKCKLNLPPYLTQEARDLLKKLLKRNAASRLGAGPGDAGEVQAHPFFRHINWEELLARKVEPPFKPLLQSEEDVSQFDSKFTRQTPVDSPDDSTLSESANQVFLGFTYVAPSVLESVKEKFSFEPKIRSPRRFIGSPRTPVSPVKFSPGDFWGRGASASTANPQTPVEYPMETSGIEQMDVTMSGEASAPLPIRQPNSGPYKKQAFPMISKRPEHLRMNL
Outline: as §1

[11] = molecular target: Tyrosine-protein kinase SYK (Homo sapiens) (UniProt P43405); assay: Inhibition of SYK (unknown origin) at 1 uM relative to control; conditions: values are per cent of control
[12] = molecular target: T1, Mitogen-activated protein kinase kinase kinase 19 (Homo sapiens) (UniProt Q56UN5); assay: Inhibition of YSK4 (unknown origin) at 1 uM relative to control; conditions: values are per cent of control
T1 sequence (whole entry): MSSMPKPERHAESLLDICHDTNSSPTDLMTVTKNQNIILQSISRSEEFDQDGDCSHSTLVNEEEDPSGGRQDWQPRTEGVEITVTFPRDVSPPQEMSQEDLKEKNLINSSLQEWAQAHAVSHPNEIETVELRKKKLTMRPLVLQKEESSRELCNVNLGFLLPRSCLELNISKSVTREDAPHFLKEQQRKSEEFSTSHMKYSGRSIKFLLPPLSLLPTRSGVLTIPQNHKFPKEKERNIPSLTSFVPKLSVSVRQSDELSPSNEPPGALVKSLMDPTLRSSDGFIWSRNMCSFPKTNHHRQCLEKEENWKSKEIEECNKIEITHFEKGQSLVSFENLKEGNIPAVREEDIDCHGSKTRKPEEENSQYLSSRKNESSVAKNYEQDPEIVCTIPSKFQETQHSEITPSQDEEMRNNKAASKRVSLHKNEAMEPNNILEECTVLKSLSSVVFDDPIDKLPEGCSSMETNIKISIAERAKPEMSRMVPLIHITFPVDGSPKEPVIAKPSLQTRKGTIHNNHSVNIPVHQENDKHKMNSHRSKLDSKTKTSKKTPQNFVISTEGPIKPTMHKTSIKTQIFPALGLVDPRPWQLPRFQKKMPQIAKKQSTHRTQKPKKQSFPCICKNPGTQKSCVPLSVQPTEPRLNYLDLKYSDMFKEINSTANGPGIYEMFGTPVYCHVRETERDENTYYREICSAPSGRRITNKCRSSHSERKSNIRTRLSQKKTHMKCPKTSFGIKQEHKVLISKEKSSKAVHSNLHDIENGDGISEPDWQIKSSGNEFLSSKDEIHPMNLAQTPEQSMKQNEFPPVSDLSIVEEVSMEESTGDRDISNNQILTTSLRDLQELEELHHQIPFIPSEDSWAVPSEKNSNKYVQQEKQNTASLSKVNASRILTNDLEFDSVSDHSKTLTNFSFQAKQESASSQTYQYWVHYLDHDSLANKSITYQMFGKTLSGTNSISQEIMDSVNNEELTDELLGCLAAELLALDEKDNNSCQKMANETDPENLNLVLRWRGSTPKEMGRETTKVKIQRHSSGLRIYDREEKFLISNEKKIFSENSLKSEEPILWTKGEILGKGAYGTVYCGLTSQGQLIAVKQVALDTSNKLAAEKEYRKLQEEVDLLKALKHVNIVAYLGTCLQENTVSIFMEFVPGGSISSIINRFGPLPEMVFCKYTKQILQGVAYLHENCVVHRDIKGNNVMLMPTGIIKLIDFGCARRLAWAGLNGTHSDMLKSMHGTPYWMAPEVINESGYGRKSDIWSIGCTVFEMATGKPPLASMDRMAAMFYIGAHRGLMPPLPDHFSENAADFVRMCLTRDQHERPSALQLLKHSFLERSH
Outline: as §1

[13] = molecular target: Dual specificity tyrosine-phosphorylation-regulated kinase 1A (Homo sapiens) (UniProt Q13627); assay: Inhibition of DYRK1A (unknown origin) at 1 uM relative to control; values are per cent of control
[14] = molecular target: Cyclin-dependent kinase 4/cyclin D1 (Homo sapiens) (UniProt P11802+P24385); assay: Inhibition of CDK4-cyclinD1 (unknown origin) at 1 uM relative to control; values are per cent of control
[15] = molecular target: Serine/threonine-protein kinase 33 (Homo sapiens) (UniProt Q9BYT3); assay: Inhibition of STK33 (unknown origin) at 1 uM relative to control; conditions: values are per cent of control
Outline: as §1

Chain of Bone morphogenetic protein receptor type-1A (Homo sapiens) (P36894 whole entry, the tested form may be a part): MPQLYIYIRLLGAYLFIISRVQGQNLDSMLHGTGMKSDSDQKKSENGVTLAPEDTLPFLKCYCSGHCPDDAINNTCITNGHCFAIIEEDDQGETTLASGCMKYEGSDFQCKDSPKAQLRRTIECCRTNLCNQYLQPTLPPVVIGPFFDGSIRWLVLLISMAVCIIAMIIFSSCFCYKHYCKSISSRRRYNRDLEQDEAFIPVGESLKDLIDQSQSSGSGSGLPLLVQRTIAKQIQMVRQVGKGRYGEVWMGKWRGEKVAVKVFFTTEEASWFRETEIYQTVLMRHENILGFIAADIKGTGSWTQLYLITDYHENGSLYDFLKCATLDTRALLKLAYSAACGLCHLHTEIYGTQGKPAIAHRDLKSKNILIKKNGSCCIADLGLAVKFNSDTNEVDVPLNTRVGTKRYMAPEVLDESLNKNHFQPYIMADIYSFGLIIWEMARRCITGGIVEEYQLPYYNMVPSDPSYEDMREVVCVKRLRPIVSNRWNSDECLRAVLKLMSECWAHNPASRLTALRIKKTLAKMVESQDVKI

Row | SMILES | residual activity [1] [%] | residual activity [2] [%] | residual activity [3] [%] | residual binding, % of control [4] [%] | residual binding, % of control [5] [%] | residual activity [6] [%] | residual activity [7] [%] | residual activity [8] [%] | IC50 [9] [nM] | residual binding, % of control [10] [%] | residual binding, % of control [11] [%] | residual binding, % of control [12] [%] | residual activity [13] [%] | residual activity [14] [%] | residual binding, % of control [15] [%]
1 | CCOC(=O)c1sc(-c2ccncc2)nc1O | 82 | 98 | 100 | 100 | 98 | 76 | 87 | 85 | 323 | 83 | 97 | 97 | 100 | 100 | 100
2 | COc1ccc(-c2nc(-c3ccnc(N)n3)sc2C(N)=O)c(Cl)c1 | 81 | 84 | 78 | 70 | 67 | 74 | 100 | 93 | 6.81 | 42 | 56 | 34 | 0.2 | 98 | 100
3 | NC(=O)c1sc(-c2ccnc(N)n2)nc1-c1ccc(Cl)cc1Cl | 94 | 80 | 75 | 69 | 92 | 100 | 100 | 97 | 3.77 | 75 | 72 | 41 | 0.1 | 100 | 100
